We go through 70 molecules from ChEMBL document CHEMBL4513216, “Probing the Open Global Health Chemical Diversity Library for Multistage-Active Starting Points for Next-Generation Antimalarials” (ACS Infect Dis, 2020).

Molecules are shown by their SMILES.

This series is described as follows: Toxicity liver stage against HepG2, at 10uM. Format: cell-based. On the set-up: test concentration 10 uM, cell line HepG2-A16-CD81EGFP. Conditions: human, HepG2-A16-CD81EGFP cells; read-out: INHIBITION
The method, boiled down:
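Uninfected HepG2-A16-CD81EGFP cells, 3 × 10^3 per well, 1536-well, plated on prespotted compound at 10 μM final, parasite-free screening media added to match infected plates; puromycin 10 μM positive, DMSO 0.5% negative; run in parallel with 48 h PbLuc assay at 37 °C, 5% CO2; viability by CellTiter-Glo luminescence, normalized to controls.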
As to `Oc1ccccc1CN1C[C@H](O)C[C@H]1c1nc(Cc2ccccc2)no1`, the cytotoxicity at 10 µM was -4.82%.

Take `CN1CCC(N(C)C(=O)Nc2ccc(Cl)cc2)CC1`: the cytotoxicity at 10 µM is -0.211%.

With `Cc1occc(=O)c1OCC(=O)N1CCN(c2cccc(Cl)c2)CC1`, the cytotoxicity at 10 µM is -1.18%.

For the molecule `CC(C)n1cnc2ccc(NC(=O)CCCn3cccn3)cc2c1=O`, the cytotoxicity at 10 µM is -10.6%.

Turning to `Cn1nc(-c2ccccc2NC(=O)c2cncc(Br)c2)ccc1=O`, the cytotoxicity at 10 µM is 0.461%.

Turning to `O=C(CC1CC1)NC1CCc2c(ccc(=O)n2CC2CC2)C1` (stereo not given), the cytotoxicity at 10 µM stood at 6.34%.

Turning to `CN(Cc1ccncc1)C1CC2(CCN(C(=O)c3ccnnc3)CC2)C1`, the cytotoxicity at 10 µM is -5.45%.

As to `CC1=N[C@@]2(CC[C@@H]3CN(C(=O)NCC(C)C)C[C@@H]32)C(=O)N1C`, the cytotoxicity at 10 µM came out at 5.01%.

In the case of `O=C1NC(c2ccccc2)=N[C@@]12CC[C@@H]1CN(Cc3ccoc3)C[C@@H]12`, the cytotoxicity at 10 µM was 5.22%.

In the case of `COCC1CN(Cc2cc(C)on2)Cc2cn(CC3CC3)nc21` (stereo not given), the cytotoxicity at 10 µM came to 8.91%.

As for `O=C(c1cccs1)N1CC(C(=O)N2CCCC2)C2(CCOCC2)C1` (stereo not given), the cytotoxicity at 10 µM is -2.64%.

Consider `O=C(Nc1ccccc1)C1CN(Cc2nccs2)CC12CCOCC2` (stereo not given), for which the cytotoxicity at 10 µM is 1.61%.

On to `Cc1[nH]/c(=N/C(=O)Cn2nc(N3CCOCC3)ccc2=O)sc1C`, for which the cytotoxicity at 10 µM turned out to be 1.81%.

Regarding `Cc1ccc(Cn2c(=O)[nH]c3cccnc3c2=O)cc1`, the cytotoxicity at 10 µM is 1.61%.

On to `O=c1[nH]c(N2CCCCC2)nc2nccc(-c3ccc4c(c3)OCO4)c12`, for which the cytotoxicity at 10 µM amounted to 9.54%.

Consider `c1ccc(C[C@H]2[C@H](N3CCOCC3)CCN2Cc2cccnc2)cc1`, for which the cytotoxicity at 10 µM is -4.34%.

Regarding `Cc1ccc(NC(=O)c2n[nH]c(-n3cnnc3)n2)cc1`, the cytotoxicity at 10 µM amounted to 6.33%.

Take `CN(CC1(O)CCN(c2ccnc3ccncc23)CC1)C(=O)CCN`: the cytotoxicity at 10 µM was -6.86%.

On to `COc1ccc(-c2cc3nc([C@H](C)NC(=O)C4CC4)nn3cn2)cc1`, for which the cytotoxicity at 10 µM was -27%.

With `COc1ccc(CNc2ncc(-c3cc(C)no3)c(C(C)C)n2)cc1`, the cytotoxicity at 10 µM was 2.73%.

As for `O=C(NC1CCCc2nc(N3CCOCC3)ncc21)C1CCCC1` (stereo not given), the cytotoxicity at 10 µM is -2.3%.

For `CC(NCCCN1CCCC1=O)c1cc(Br)ccc1F` (stereo not given), the cytotoxicity at 10 µM was 1.63%.

For the molecule `CCN(CC1CCOC1)S(=O)(=O)Cc1cc(Cl)ccc1OC` (stereo not given), the cytotoxicity at 10 µM came out at 3.1%.

As to `O=C1CCC(=O)N1CCn1nnc(-c2cccc(Cl)c2)n1`, the cytotoxicity at 10 µM is -5.05%.

`CCC(=O)NCC(=O)NC(C)c1ccc(OCCC(C)C)cc1` (stereo not given): the cytotoxicity at 10 µM came to 7.89%.

Regarding `CC(C)Nc1ncccc1C(=O)NC1CC(=O)N(CC(F)(F)F)C1` (stereo not given), the cytotoxicity at 10 µM is -1.54%.

Regarding `N#Cc1ccc(CN2CCN(c3cncc(Cl)n3)CC2=O)cc1`, the cytotoxicity at 10 µM was 7.55%.

For the molecule `COC(=O)c1oc(CNC(C)(C)c2ccc3c(c2)OCCO3)cc1C`, the cytotoxicity at 10 µM stood at 5.36%.

On to `Cc1nc(-c2ccco2)ccc1C(=O)NCC(=O)N1CCCCC1`, for which the cytotoxicity at 10 µM is -7.76%.

Regarding `CN1CCC(C(=O)N2CCN(Cc3cccc(Cl)c3)CC2)CC1=O` (stereo not given), the cytotoxicity at 10 µM is 5.44%.

For `CN(C)CCOc1ccc(CNC(=O)c2cccc(Cl)c2Cl)cc1`, the cytotoxicity at 10 µM is 15.5%.

In the case of `Cc1nc(CN2CCC(CNC(=O)C3CCOC3)CC2)oc1C` (stereo not given), the cytotoxicity at 10 µM was found to be 0.0966%.

Turning to `CCCc1cc(NC2CCc3nc(C(C)C)nn3C2)n2ncnc2n1` (stereo not given), the cytotoxicity at 10 µM is -1.41%.

Regarding `O=C(C(CNCc1ccccn1)c1ccccc1)N1CCOCC1` (stereo not given), the cytotoxicity at 10 µM was 0.983%.

Take `NC(=O)NC(=O)CCN1CCCC1c1nc(C2CCCCC2)co1` (stereo not given): the cytotoxicity at 10 µM was 5.33%.

Consider `CCOc1cccc(C(=O)NCCC(=O)NCc2ccncc2)c1`, for which the cytotoxicity at 10 µM stood at 0.961%.

Turning to `Cc1noc(C(C)N2CCN(c3ccc(C#N)cn3)CC2)n1` (stereo not given), the cytotoxicity at 10 µM was -0.871%.

In the case of `Cc1nc(C)n(CC2CCCCN2CC(=O)NCc2ccccn2)n1` (stereo not given), the cytotoxicity at 10 µM is 2.07%.

On to `O=C(CCc1ccsc1)N1CCCC(N2CCNC2=O)C1` (stereo not given), for which the cytotoxicity at 10 µM is -5.7%.

In the case of `c1ccc(-c2cnc(CN(Cc3cccnc3)CC3CCCO3)o2)cc1` (stereo not given), the cytotoxicity at 10 µM stood at 17.5%.

`Cc1nnc(NCCC(=O)N(C)Cc2ccccc2)c(C#N)c1C`: the cytotoxicity at 10 µM was -1.04%.

Regarding `Cc1n[nH]c(C2CN(C(=O)c3ccc(=O)n(C)c3)CCO2)n1` (stereo not given), the cytotoxicity at 10 µM is 3.75%.

As for `CCC(=O)N1CCN(C(=O)Nc2ccccc2-c2cccs2)CC1`, the cytotoxicity at 10 µM is -3.21%.

Consider `CNS(=O)(=O)CC(=O)N(Cc1c(F)cccc1F)C1CCCC1`, for which the cytotoxicity at 10 µM is -1.98%.

For the molecule `Cc1oc(-c2ccccc2)nc1CC(=O)NC1=NCCS1`, the cytotoxicity at 10 µM came to 0.898%.

For the molecule `NC(=O)CCNCc1c(Cl)cccc1N1CCCC1`, the cytotoxicity at 10 µM is 8.15%.

As for `N#Cc1ccc(NC2CCN(Cc3ccccn3)CC2)c(F)c1`, the cytotoxicity at 10 µM is 0.109%.

On to `CC(NC(=O)NCc1ccccn1)c1cccs1` (stereo not given), for which the cytotoxicity at 10 µM is -14.4%.

On to `O=C(CN1CCCNC1=O)N1CCCC(c2nccs2)C1` (stereo not given), for which the cytotoxicity at 10 µM is -12.5%.

For `COc1ccc(CC(=O)N2CCCN(c3ccc(C#N)cc3)CC2)cc1`, the cytotoxicity at 10 µM is -1.95%.

For the molecule `O=C(CCc1nc(Cl)n[nH]1)N1C[C@@H](CN2CCCCC2)[C@@H](CO)C1`, the cytotoxicity at 10 µM is -0.104%.

Turning to `CN(C)C[C@H]1C[C@@H](CO)CN(C(=O)CCc2nc(Cl)n[nH]2)C1`, the cytotoxicity at 10 µM was -3.73%.

Consider `Cc1cncc(C(=O)N2CCN(c3cnn(C)c(=O)c3)CC2)c1`, for which the cytotoxicity at 10 µM was -20.4%.

With `O=S1(=O)C[C@@H]2[C@H](C1)N(Cc1ncc[nH]1)CCN2Cc1cccnc1`, the cytotoxicity at 10 µM was 0.875%.

Turning to `CCNc1ccnc(NCC2CNCCO2)n1` (stereo not given), the cytotoxicity at 10 µM amounted to 3.71%.

Turning to `Fc1ccc(OC2CCN(CCn3cncn3)CC2)cc1`, the cytotoxicity at 10 µM is -5.92%.

Consider `Cc1cncc(C(=O)N2CCCC(O)(CN(C)C)CC2)c1` (stereo not given), for which the cytotoxicity at 10 µM turned out to be 6.22%.

Take `CCOCCn1nc(C)cc1C(=O)N1CC[C@](C)(O)C(C)(C)C1`: the cytotoxicity at 10 µM came to 0.429%.

For `CCOc1ccc(C(=O)CCC(=O)NCc2cncn2CC)cc1C`, the cytotoxicity at 10 µM was found to be 0.902%.

Consider `CN(C)CCn1ccnc1C1CCN(C(=O)CCc2ccncc2)CC1`, for which the cytotoxicity at 10 µM was -9.67%.

Regarding `Cc1nccn1CCC1CCCCN1C(=O)c1ccc2[nH]nnc2c1` (stereo not given), the cytotoxicity at 10 µM turned out to be 19.9%.

For the molecule `CCn1cc(NC(=O)NCC(c2cccc(OC)c2)N(C)C)cn1` (stereo not given), the cytotoxicity at 10 µM is -7.25%.

For `Cc1cnn(C2CCCN(C(=O)Cc3ccc(C#N)cc3)C2)c1` (stereo not given), the cytotoxicity at 10 µM was -8.45%.

On to `Cn1ncc(NCc2cccc(F)c2)c(Cl)c1=O`, for which the cytotoxicity at 10 µM is -7.72%.

In the case of `CN(C)C(=O)N1CCOCC2(CCN(c3ncccn3)C2)C1` (stereo not given), the cytotoxicity at 10 µM was -9.17%.

As for `Cc1nc(CN2CCC3(CCCN(Cc4ccoc4)C3)C2=O)cs1` (stereo not given), the cytotoxicity at 10 µM was -0.142%.

For the molecule `O=c1ccc2c(n1Cc1cccnc1)CCN(CC1CCOC1)CC2` (stereo not given), the cytotoxicity at 10 µM came to 8.13%.

Take `CC[C@@H]1N(Cc2ccc(OC)cc2)CCC[C@]12CCC(=O)N2CCOC`: the cytotoxicity at 10 µM was 14%.

With `CN(C)C(=O)[C@H]1C[C@H]2CN(c3ncccn3)C[C@@H]1O2`, the cytotoxicity at 10 µM was determined as 6.1%.

As for `Cc1noc(C)c1CN1C(=O)[C@@H]2CC[C@H]1CN(Cc1cccnc1N)C2`, the cytotoxicity at 10 µM was determined as 19.7%.
